Experimental data reported in ChEMBL document CHEMBL4177755, “Combating Drug-Resistant Fungi with Novel Imperfectly Amphipathic Palindromic Peptides” (J Med Chem, 2018).
Values after ≈ are worked out from the molar mass of the structure shown.

Experiments:
Candida albicans [1] = assay: Fungicidal activity against Candida albicans SP3902 after 96 hrs; type: functional; settings: SP3902, 96 h, read-out: MFC99.9
In short: (§1)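 After the 48 h, 28 °C broth microdilution in MOPS-buffered RPMI 1640 (inoculum (0.5−1) × 10^3 CFU/mL), 50 μL from each well was plated on YM agar for a further 48 h at 28 °C. MFC is the lowest concentration killing at least 99.9% of cells. Triplicate, three biological replicates.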

Candida albicans [2] = assay: Antifungal activity against Candida albicans cgmcc 2.2086 in presence of CaCl2 by broth dilution method; type: functional
Escherichia coli [3] = assay: Antibacterial activity against Escherichia coli ATCC 25922 after 24 hrs; type: functional; settings: ATCC 25922, 24 h
In short: (§2)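 Broth microdilution. Mid-log bacteria in MHB at a final (0.5−1) × 10^5 CFU/mL were mixed with equal volumes of peptide serially diluted in 0.2% BSA. Plates were incubated 24 h at 37 °C and read at A492. MIC is the lowest concentration inhibiting 95% of growth. Each test was repeated at least 3 times.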

Staphylococcus aureus [4] = assay: Bactericidal activity against Staphylococcus aureus ATCC 29213; type: functional; settings: read-out: MBC99.9
In short: (§3)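 Wells from the 24 h, 37 °C MHB microdilution plates (bacteria at a final (0.5−1) × 10^5 CFU/mL; peptide diluted in 0.2% BSA) were plated on agar and incubated overnight. MBC is the lowest concentration killing >99.9% of cells. Each test was reproduced at least 3 times.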

Candida parapsilosis = assay: Fungicidal activity against Candida parapsilosis cgmcc 2.3989 after 96 hrs; type: functional; settings: Lodderomyces parapsilosis, cgmcc 2.3989, 96 h; read-out: MFC99.9
In short: (§4)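 Wells from the 48 h, 28 °C RPMI 1640/MOPS microdilution plates were plated on YM agar and incubated a further 48 h at 28 °C. MFC is the lowest concentration killing at least 99.9% of cells. Run in triplicate with three biological replicates.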

[5] = Antibacterial activity against Salmonella pullorum ATCC 7913 after 24 hrs; type: functional, Salmonella enterica subsp. enterica serovar Pullorum; settings: Salmonella enterica, ATCC 7913, 24 h; in short: as §2
[6] = test system: Staphylococcus epidermidis; assay: Antibacterial activity against Staphylococcus epidermidis ATCC 12228 after 24 hrs; type: functional; settings: ATCC 12228, 24 h; in short: as §2
Staphylococcus aureus [7] = assay: Antibacterial activity against Staphylococcus aureus ATCC 29213 after 24 hrs; type: functional; settings: ATCC 29213, 24 h
In short: (§5)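 Modified NCCLS broth microdilution. Mid-log bacteria at (0.5−1) × 10^5 CFU/mL in MHB were mixed 1:1 with peptide serially diluted in 0.2% BSA and incubated 24 h at 37 °C. Absorbance was read at 492 nm; MIC is the lowest concentration inhibiting 95% of growth. At least 3 repeats.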

Candida albicans [8] = assay: Antifungal activity against Candida albicans cgmcc 2.2086 after 48 hrs by broth microdilution method; type: functional; settings: cgmcc 2.2086, 48 h
In short: (§6)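 Modified CLSI M27-A2 broth microdilution. Yeast at (0.5−1) × 10^3 CFU/mL in MOPS-buffered RPMI 1640 was mixed 1:1 with peptide serially diluted in 0.2% BSA and incubated 48 h at 28 °C. Absorbance was read at 492 nm; MIC is the lowest concentration inhibiting 95% of growth. Triplicate, three biological replicates.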

Candida albicans [9] = assay: Fungicidal activity against fluconazole-resistant Candida albicans 56452 after 96 hrs; type: functional; settings: Candida albicans, 56452, 96 h; read-out: MFC99.9; in short: as §1
Staphylococcus aureus [10] = assay: Bactericidal activity against Staphylococcus aureus ATCC 25923; type: functional; settings: read-out: MBC99.9; in short: as §3
Escherichia coli [11] = assay: Bactericidal activity against Escherichia coli 1005; type: functional; settings: read-out: MBC99.9; in short: as §3
Candida albicans [12] = assay: Antifungal activity against Candida albicans isolated from alveolar fluid after 48 hrs by broth microdilution method; type: functional; in short: as §6
Candida tropicalis = assay: Antifungal activity against Candida tropicalis cgmcc 2.1975 after 48 hrs by broth microdilution method; type: functional; settings: cgmcc 2.1975, 48 h
In short: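 Modified CLSI M27-A2 broth microdilution. Yeast were suspended in MOPS-buffered RPMI 1640 at a final (0.5−1) × 10^3 CFU/mL and mixed 1:1 with peptide serially diluted in 0.2% BSA. Plates were incubated 48 h at 28 °C and read at A492. MIC is the lowest concentration giving 95% inhibition. Run in triplicate with three biological replicates.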

Pichia kudriavzevii = assay: Fungicidal activity against Candida krusei cgmcc 2.1857 after 96 hrs; type: functional; settings: cgmcc 2.1857, 96 h, read-out: MFC99.9; in short: as §4
Candida albicans [13] = assay: Fungicidal activity against Candida albicans 58288 after 96 hrs; type: functional; settings: Candida albicans, 58288, 96 h; read-out: MFC99.9; in short: as §1
Staphylococcus aureus [14] = assay: Antibacterial activity against methicillin-resistant Staphylococcus aureus ATCC 4330 after 24 hrs; type: functional; settings: ATCC 4330, 24 h; in short: as §5
Escherichia coli [15] = assay: Bactericidal activity against Escherichia coli ATCC 25922; type: functional; settings: read-out: MBC99.9; in short: as §3
Candida albicans [16] = assay: Antifungal activity against Candida albicans cgmcc 2.2086 in presence of MgCl2 by broth dilution method; type: functional
Candida albicans [17] = assay: Antifungal activity against fluconazole-resistant Candida albicans 56214 after 48 hrs by broth microdilution method; type: functional; settings: Candida albicans, 56214, 48 h; in short: as §6
Candida albicans [18] = assay: Antifungal activity against Candida albicans cgmcc 2.2086 in presence of ZnCl2 by broth dilution method; type: functional
Staphylococcus aureus [19] = assay: Bactericidal activity against methicillin-resistant Staphylococcus aureus ATCC 4330; type: functional; settings: read-out: MBC99.9
In short: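 Bacteria at (0.5−1) × 10^5 CFU/mL in MHB were exposed to serially diluted peptide (0.2% BSA) for 24 h at 37 °C, then 50 μL aliquots were plated on agar overnight. MBC is the lowest concentration killing >99.9% of cells. At least 3 repeats.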

Candida albicans [20] = assay: Fungicidal activity against Candida albicans SP3903 after 96 hrs; type: functional; settings: SP3903, 96 h, read-out: MFC99.9; in short: as §1
Candida albicans [21] = assay: Antifungal activity against Candida albicans cgmcc 2.2086 in presence of FeCl3 by broth dilution method; type: functional
Candida albicans [22] = assay: Fungicidal activity against Candida albicans 14936 after 96 hrs; type: functional; settings: Candida albicans, 14936, 96 h; read-out: MFC99.9; in short: as §1
Candida albicans [23] = assay: Antifungal activity against Candida albicans 14936 after 48 hrs by broth microdilution method; type: functional; settings: Candida albicans, 14936, 48 h; in short: as §6
Salmonella typhimurium = assay: Bactericidal activity against Salmonella typhimurium ATCC 14028; type: functional, Salmonella enterica subsp. enterica serovar Typhimurium; settings: Salmonella enterica, read-out: MBC99.9; in short: as §3
Candida albicans [24] = assay: Antifungal activity against Candida albicans cgmcc 2.2086 in presence of KCl by broth dilution method; type: functional
Candida albicans [25] = assay: Antifungal activity against Candida albicans cgmcc 2.2086 in presence of NH4Cl by broth dilution method; type: functional
[26] = test system: Staphylococcus epidermidis; assay: Bactericidal activity against Staphylococcus epidermidis ATCC 12228; type: functional; settings: read-out: MBC99.9; in short: as §3
Escherichia coli [27] = assay: Antibacterial activity against Escherichia coli ATCC 25922 after 18 hrs in presence of FeCl3 by broth dilution method; type: functional; settings: ATCC 25922, 18 h
Escherichia coli [28] = assay: Antibacterial activity against Escherichia coli ATCC 25922 after 18 hrs in presence of NH4Cl by broth dilution method; type: functional; settings: ATCC 25922, 18 h
Escherichia coli [29] = assay: Antibacterial activity against Escherichia coli ATCC 25922 after 18 hrs in presence of ZnCl2 by broth dilution method; type: functional; settings: ATCC 25922, 18 h
Escherichia coli [30] = assay: Antibacterial activity against Escherichia coli ATCC 25922 after 18 hrs in presence of NaCl by broth dilution method; type: functional; settings: ATCC 25922, 18 h

Compound	MFC (Candida albicans [1])	MIC (Candida albicans [2])	MIC95 (Escherichia coli [3])	MBC (Staphylococcus aureus [4])	MFC (Candida parapsilosis)	MIC95 [5]	MIC95 [6]	MIC95 (Staphylococcus aureus [7])	MIC95 (Candida albicans [8])	MFC (Candida albicans [9])	MBC (Staphylococcus aureus [10])	MBC (Escherichia coli [11])	MIC95 (Candida albicans [12])	MIC95 (Candida tropicalis)	MFC (Pichia kudriavzevii)	MFC (Candida albicans [13])	MIC95 (Staphylococcus aureus [14])	MBC (Escherichia coli [15])	MIC (Candida albicans [16])	MIC95 (Candida albicans [17])	also measured
CC[C@H](C)[C@H](NC(=O)CN)C(=O)NCC(=O)N[C@@H](C)C(=O)N[C@H](C(=O)N[C@@H](CC(C)C)C(=O)N[C@@H](CCCCN)C(=O)N[C@H](C(=O)N[C@@H](CC(C)C)C(=O)N[C@H](C(=O)N[C@H](C(=O)NCC(=O)N[C@@H](CC(C)C)C(=O)N1CCC[C@H]1C(=O)N[C@@H](C)C(=O)N[C@@H](CC(C)C)C(=O)N[C@H](C(=O)N[C@@H](CO)C(=O)N[C@@H](Cc1c[nH]c2ccccc12)C(=O)N[C@H](C(=O)N[C@@H](CCCCN)C(=O)N[C@@H](CCCNC(=N)N)C(=O)N[C@@H](CCCCN)C(=O)N[C@@H](CCCNC(=N)N)C(=O)N[C@@H](CCC(N)=O)C(=O)N[C@@H](CCC(N)=O)C(N)=O)[C@@H](C)CC)[C@@H](C)CC)[C@@H](C)O)[C@@H](C)O)C(C)C)C(C)C [MELITTIN]	2 µM (≈ 5.69 µg/mL)	8 µM	2 µM (≈ 5.69 µg/mL)	8 µM (≈ 22.8 µg/mL)	2 µM (≈ 5.69 µg/mL)	2 µM (≈ 5.69 µg/mL)	0.5 µM (≈ 1.42 µg/mL)	8 µM (≈ 22.8 µg/mL)	4 µM (≈ 11.4 µg/mL)	8 µM (≈ 22.8 µg/mL)	4 µM (≈ 11.4 µg/mL)	2 µM (≈ 5.69 µg/mL)	4 µM (≈ 11.4 µg/mL)	4 µM (≈ 11.4 µg/mL)	4 µM (≈ 11.4 µg/mL)	4 µM (≈ 11.4 µg/mL)	1 µM (≈ 2.85 µg/mL)	2 µM (≈ 5.69 µg/mL)	4 µM	4 µM (≈ 11.4 µg/mL)	MIC (Candida albicans [18]): 4 µM; MBC (Staphylococcus aureus [19]): 1 µM (≈ 2.85 µg/mL); MFC (Candida albicans [20]): 4 µM (≈ 11.4 µg/mL); MIC (Candida albicans [21]): 4 µM; MFC (Candida albicans [22]): 8 µM (≈ 22.8 µg/mL); MIC95 (Candida albicans [23]): 4 µM (≈ 11.4 µg/mL); MBC (Salmonella typhimurium): 2 µM (≈ 5.69 µg/mL); MIC (Candida albicans [24]): 4 µM; MIC (Candida albicans [25]): 4 µM; MBC [26]: 1 µM (≈ 2.85 µg/mL)
H-FFRRFRRFF-NH2	32 µM	32 µM	8 µM	32 µM	> 64 µM	32 µM	4 µM	8 µM	16 µM	16 µM	8 µM	16 µM	16 µM	4 µM	4 µM	32 µM	4 µM	8 µM	16 µM	16 µM	MIC (Escherichia coli [27]): 8 µM; MIC (Escherichia coli [28]): 8 µM; MIC (Candida albicans [18]): 32 µM; MBC (Staphylococcus aureus [19]): 4 µM; MFC (Candida albicans [20]): 16 µM; MIC (Escherichia coli [29]): 8 µM; MIC (Candida albicans [21]): 32 µM; MFC (Candida albicans [22]): 32 µM; MIC95 (Candida albicans [23]): 16 µM; MBC (Salmonella typhimurium): 8 µM; MIC (Escherichia coli [30]): 8 µM; MIC (Candida albicans [24]): 16 µM; MIC (Candida albicans [25]): 8 µM; MBC [26]: 8 µM
H-IIRRIRRII-NH2	> 64 µM	64 µM	32 µM	> 64 µM	> 64 µM	32 µM	64 µM	64 µM	64 µM	64 µM	> 64 µM	32 µM	64 µM	4 µM	16 µM	64 µM	64 µM	32 µM	64 µM	64 µM	MIC (Escherichia coli [27]): 64 µM; MIC (Escherichia coli [28]): 32 µM; MIC (Candida albicans [18]): 64 µM; MBC (Staphylococcus aureus [19]): > 64 µM; MFC (Candida albicans [20]): > 64 µM; MIC (Escherichia coli [29]): 32 µM; MIC (Candida albicans [21]): 64 µM; MFC (Candida albicans [22]): > 64 µM; MIC95 (Candida albicans [23]): > 64 µM; MBC (Salmonella typhimurium): > 64 µM; MIC (Escherichia coli [30]): 32 µM; MIC (Candida albicans [24]): 64 µM; MIC (Candida albicans [25]): 64 µM; MBC [26]: > 64 µM
H-LLRRLRRLL-NH2	> 64 µM	64 µM	16 µM	64 µM	> 64 µM	32 µM	16 µM	64 µM	32 µM	32 µM	32 µM	16 µM	64 µM	4 µM	8 µM	32 µM	8 µM	32 µM	64 µM	32 µM	MIC (Escherichia coli [27]): 16 µM; MIC (Escherichia coli [28]): 16 µM; MIC (Candida albicans [18]): 64 µM; MBC (Staphylococcus aureus [19]): 16 µM; MFC (Candida albicans [20]): 16 µM; MIC (Escherichia coli [29]): 16 µM; MIC (Candida albicans [21]): 64 µM; MFC (Candida albicans [22]): > 64 µM; MIC95 (Candida albicans [23]): 32 µM; MBC (Salmonella typhimurium): 32 µM; MIC (Escherichia coli [30]): 16 µM; MIC (Candida albicans [24]): 64 µM; MIC (Candida albicans [25]): 32 µM; MBC [26]: 16 µM
